# Legend:
# [1] = Inhibition of [3H]- LSD binding to 5-HT5 receptor expressed in CHO cells; type: cell-based
# [2] = target: 5-hydroxytryptamine receptor 7 (Rattus norvegicus) (UniProt P32305); experiment: Stimulation of cAMP production in CHO cells expressing rat 5-hydroxytryptamine 7 receptor; type: functional, cell-based
# In short: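 cAMP production in CHO cells expressing rat 5-HT7 receptor. Efficacy is expressed as percent of the 5-HT-stimulated production.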
# Adrenergic receptor beta = Adrenergic receptor beta (Rattus norvegicus, UniProt P18090+P10608+P26255); experiment: Inhibition of [3H]DHA binding to rat cortex Beta receptor
# [3] = target: Serotonin 3 (5-HT3) receptor; experiment: Inhibition of [3H]GR-65630 binding to rabbit ileum muscularis 5-HT3 receptor; type: tissue-based, Oryctolagus cuniculus
# [4] = target: T1, 5-hydroxytryptamine receptor 1A (Homo sapiens, UniProt P08908); experiment: Inhibition of [3H]8-OH-DPAT binding to human 5-HT1A receptor
# T1 sequence (P08908 whole entry): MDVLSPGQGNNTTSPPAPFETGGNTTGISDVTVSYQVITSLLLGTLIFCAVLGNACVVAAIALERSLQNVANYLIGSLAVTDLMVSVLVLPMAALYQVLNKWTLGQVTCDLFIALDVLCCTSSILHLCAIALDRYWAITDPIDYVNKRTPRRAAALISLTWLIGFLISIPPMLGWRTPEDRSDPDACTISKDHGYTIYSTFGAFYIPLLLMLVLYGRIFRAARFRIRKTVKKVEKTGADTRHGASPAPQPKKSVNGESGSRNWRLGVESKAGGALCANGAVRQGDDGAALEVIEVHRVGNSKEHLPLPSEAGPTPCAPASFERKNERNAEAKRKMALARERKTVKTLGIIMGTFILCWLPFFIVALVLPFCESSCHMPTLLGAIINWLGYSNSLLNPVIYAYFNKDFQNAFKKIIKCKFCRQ
# In short: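 Human 5-HT1A receptor expressed in CHO cells, labelled with [3H]-8-OH-DPAT.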
# [5] = target: T2, Adrenergic receptor alpha-2 (Rattus norvegicus, UniProt P22086+P19328+P22909); experiment: Inhibition of [3H]RX-821002 binding to rat cortex Alpha 2 receptor
# T2 sequence (P22086 whole entry): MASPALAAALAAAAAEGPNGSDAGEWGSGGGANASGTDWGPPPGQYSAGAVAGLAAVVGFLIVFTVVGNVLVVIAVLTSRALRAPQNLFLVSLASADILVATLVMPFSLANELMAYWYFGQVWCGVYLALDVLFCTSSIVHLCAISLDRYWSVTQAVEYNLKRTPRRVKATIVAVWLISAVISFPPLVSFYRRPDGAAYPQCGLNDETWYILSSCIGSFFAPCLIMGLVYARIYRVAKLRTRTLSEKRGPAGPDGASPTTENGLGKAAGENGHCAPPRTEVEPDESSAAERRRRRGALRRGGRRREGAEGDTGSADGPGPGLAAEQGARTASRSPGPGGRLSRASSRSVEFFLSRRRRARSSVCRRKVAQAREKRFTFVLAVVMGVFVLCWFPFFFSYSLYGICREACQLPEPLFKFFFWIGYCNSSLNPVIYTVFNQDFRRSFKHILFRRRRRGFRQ
# T2 sequence (P19328 whole entry): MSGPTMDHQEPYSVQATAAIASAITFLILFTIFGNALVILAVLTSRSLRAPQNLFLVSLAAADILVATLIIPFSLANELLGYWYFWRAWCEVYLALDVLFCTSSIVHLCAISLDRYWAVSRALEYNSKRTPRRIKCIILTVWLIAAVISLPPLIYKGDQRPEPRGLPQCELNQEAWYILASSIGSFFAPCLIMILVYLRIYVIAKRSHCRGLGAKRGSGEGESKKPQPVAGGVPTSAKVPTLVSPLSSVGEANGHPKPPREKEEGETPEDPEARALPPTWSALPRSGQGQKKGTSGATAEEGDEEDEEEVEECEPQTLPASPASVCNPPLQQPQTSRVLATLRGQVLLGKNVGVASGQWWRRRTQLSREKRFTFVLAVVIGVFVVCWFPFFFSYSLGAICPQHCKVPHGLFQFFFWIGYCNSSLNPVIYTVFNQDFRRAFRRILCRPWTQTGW
# T2 sequence (P22909 whole entry): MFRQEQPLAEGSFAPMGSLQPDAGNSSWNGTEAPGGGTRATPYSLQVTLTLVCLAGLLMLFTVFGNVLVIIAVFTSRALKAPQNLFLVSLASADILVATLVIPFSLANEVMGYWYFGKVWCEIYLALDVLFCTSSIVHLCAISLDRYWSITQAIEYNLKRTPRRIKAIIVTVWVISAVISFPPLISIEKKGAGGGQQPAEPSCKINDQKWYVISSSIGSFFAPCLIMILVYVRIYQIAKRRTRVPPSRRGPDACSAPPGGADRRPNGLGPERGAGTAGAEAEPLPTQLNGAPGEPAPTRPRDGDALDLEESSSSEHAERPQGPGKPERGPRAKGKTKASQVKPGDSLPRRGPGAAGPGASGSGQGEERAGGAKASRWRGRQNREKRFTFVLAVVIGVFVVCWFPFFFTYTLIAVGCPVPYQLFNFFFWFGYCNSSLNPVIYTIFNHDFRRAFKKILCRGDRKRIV
# [6] = target: 5-hydroxytryptamine receptor 2A (Rattus norvegicus, UniProt P14842); experiment: Inhibition of [3H]- Ketanserin binding to rat cortex 5-HT2A receptor
# Chain of 5-hydroxytryptamine receptor 2A (P14842 whole entry): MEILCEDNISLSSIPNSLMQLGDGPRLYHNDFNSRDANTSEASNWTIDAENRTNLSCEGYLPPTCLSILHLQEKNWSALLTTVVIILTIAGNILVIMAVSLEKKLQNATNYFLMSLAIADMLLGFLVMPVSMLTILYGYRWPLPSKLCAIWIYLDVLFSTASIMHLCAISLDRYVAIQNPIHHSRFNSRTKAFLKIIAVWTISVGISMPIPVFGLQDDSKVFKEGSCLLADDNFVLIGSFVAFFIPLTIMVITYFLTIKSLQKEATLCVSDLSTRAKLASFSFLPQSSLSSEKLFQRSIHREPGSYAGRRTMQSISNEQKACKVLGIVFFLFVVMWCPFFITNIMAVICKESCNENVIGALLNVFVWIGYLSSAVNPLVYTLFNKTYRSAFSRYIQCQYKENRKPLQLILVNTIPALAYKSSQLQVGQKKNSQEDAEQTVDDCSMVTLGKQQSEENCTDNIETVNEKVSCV
# [7] = target: 5-hydroxytryptamine receptor 4 (Cavia porcellus, UniProt O70528); experiment: Inhibition of [3H]- GR-113808 binding to guinea pig striatum 5-HT4 receptor; type: tissue-based
# Chain of 5-hydroxytryptamine receptor 4 (O70528 whole entry): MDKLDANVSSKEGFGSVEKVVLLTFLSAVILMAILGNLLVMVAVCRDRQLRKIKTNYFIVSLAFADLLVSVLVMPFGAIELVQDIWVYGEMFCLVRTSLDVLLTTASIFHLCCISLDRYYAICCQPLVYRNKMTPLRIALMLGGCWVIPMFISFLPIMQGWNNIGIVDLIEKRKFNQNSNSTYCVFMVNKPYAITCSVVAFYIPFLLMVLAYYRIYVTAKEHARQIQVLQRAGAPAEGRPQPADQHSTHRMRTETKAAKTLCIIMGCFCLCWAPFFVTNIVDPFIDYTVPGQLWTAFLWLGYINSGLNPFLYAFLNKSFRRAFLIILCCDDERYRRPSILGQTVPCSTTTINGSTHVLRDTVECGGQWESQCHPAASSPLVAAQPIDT
# [8] = target: T3, 5-hydroxytryptamine receptor 6 (Rattus norvegicus, UniProt P31388); experiment: Inhibition of [3H]5-HT binding to rat 5-HT6 receptor
# T3 sequence (P31388 whole entry): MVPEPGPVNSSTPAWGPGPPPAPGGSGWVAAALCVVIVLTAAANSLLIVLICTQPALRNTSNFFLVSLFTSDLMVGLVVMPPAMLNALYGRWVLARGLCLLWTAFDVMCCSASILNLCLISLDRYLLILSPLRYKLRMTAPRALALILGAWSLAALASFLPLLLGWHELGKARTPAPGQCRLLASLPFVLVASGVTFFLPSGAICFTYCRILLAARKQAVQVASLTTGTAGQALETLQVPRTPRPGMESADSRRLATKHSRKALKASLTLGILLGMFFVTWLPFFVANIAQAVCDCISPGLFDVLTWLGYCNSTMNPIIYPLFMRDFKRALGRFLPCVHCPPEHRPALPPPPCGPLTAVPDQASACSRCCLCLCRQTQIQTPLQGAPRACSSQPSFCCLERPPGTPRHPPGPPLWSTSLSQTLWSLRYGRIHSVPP
# [9] = target: 5-hydroxytryptamine receptor 7 (Rattus norvegicus, UniProt P32305); experiment: Inhibition of [3H]5-HT binding to rat 5-HT7 receptor
# Chain of 5-hydroxytryptamine receptor 7 (P32305 whole entry): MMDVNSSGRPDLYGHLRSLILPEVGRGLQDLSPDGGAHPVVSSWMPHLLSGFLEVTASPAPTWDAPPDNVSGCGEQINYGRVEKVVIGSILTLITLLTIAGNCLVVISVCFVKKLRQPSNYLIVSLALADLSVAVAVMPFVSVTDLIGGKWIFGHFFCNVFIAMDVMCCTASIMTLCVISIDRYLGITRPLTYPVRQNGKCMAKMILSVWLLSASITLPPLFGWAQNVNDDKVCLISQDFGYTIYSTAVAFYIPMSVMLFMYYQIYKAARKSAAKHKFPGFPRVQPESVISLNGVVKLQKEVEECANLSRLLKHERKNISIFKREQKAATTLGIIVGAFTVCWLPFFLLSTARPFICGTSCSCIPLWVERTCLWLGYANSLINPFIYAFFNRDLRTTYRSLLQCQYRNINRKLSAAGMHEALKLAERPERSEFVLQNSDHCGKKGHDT
# In short: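 Displacement of [3H]-5-HT from rat 5-HT7 receptor expressed in CHO or Sf9 cells.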
# [10] = target: T3, 5-hydroxytryptamine receptor 6; experiment: Inhibition of [3H]-5-HT binding to rat 5-HT6 receptor
# Chain of 5-hydroxytryptamine receptor 7 (Rattus norvegicus) (P32305 whole entry): as above
Ki [10] [µM],Structure (SMILES),Ki [1] [µM],Efficacy [2] [%],Ki (Adrenergic receptor beta) [µM],IC50 [3] [µM],Ki [4] [µM],Ki [5] [µM],Ki [6] [µM],IC50 [7] [µM],IC50 [8] [µM],Ki [9] [µM]
–,COc1cccc(OC)c1-c1cccc2c1CC[C@H](N(C)C)C2,0.065,< 10,> 1,> 1,1.42,0.188,1.34,> 1,> 1,0.00255
> 0.9,CCCN(CCC)[C@H]1CCc2c(cccc2-c2c(OC)cccc2OC)C1,–,100,> 1,–,0.347,2.09,1.45,–,–,0.0079
